TAAR1 agonist = agonists of human TAAR1. activation, % at 3 µM. 360,000 compounds, 0.99% hits. CHO RD-HGA16 TAAR1, Fluo-8 calcium fluorescence; vehicle wells 0%, saturating PEA agonist 100%. Q96RJ0. AID 624467;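 active means activation above the mean activation of all test compounds in the run plus 3 SD, cut at about 38% in these data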
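System: CHO RD-HGA16 cells carrying human TAAR1 plus Gα16; Incubation: 17-24 h seeding, 75 min 37 °C dye, 30 min RT; Measured by: Fluo-8 fluorescence, 5 s baseline then 140 s kinetic read; Control set: DMSO and PEA EC100; Replication: single well for each compound.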
TAAR1 antag = human TAAR1 antagonism; inhibition, % at 3 µM; CHO RD-HGA16 TAAR1, Fluo-8 calcium fluorescence, antagonist; AID 624466; 360,000 compounds, 1.5% hits; Q96RJ0;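 active means inhibition above a per-plate cutoff, the mean inhibition of test compounds on that plate plus 3 SD, cut at about 49% in these data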;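 further: 0% = DMSO plus EC80 beta-PEA response and 100% = DMSO alone without agonist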
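test system = CHO RD-HGA16 cells bearing hTAAR1 | replication = singlicate | controls = DMSO-only wells and EC80 β-PEA-stimulated wells | reagent = EC80 β-phenethylamine stimulus | read-out basis = percent inhibition of PEA-evoked calcium signal, max/basal emission ratio | schedule = seeding 17-24 h prior, 75-min 37 °C, 30-min RT dye loading | signal = kinetic Fluo-8 calcium fluorescence measurement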
VLA-4 inh = inhibition in a human VLA-4 binding assay. inhibition, % (about 7 µM as worked out from the volumes in the protocol). 330,000 compounds, 0.2% hits. VLA-4 expressing cells, ligand binding flow cytometry. P13612. AID 2557; in the data active means inhibition above about 50%
Platelet DG rel = platelet dense granule release activity. human platelet-rich plasma, SFLLRN dense granule ATP release, luminescence. 300,000 compounds, 0.22% hits. inhibition, %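 (compounds screened at 7.5 µM in platelet-rich plasma)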;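 active means mean replicate score, as percent of positive control, at or above 50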
Rce1 inh = yeast Ras-converting enzyme inhibition; yeast membranes, quenched prenylated peptide cleavage fluorescence; calls only; 290,000 compounds, 0.27% hits; AID 2563;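 active means fall in fluorescence gain of 50% or more versus controls, with final raw signal at or below 3038400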;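 further: plate controls were neutral control wells for no effect and wells lacking membranes for full effect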
Target sequence (Q03530 whole entry, looked up): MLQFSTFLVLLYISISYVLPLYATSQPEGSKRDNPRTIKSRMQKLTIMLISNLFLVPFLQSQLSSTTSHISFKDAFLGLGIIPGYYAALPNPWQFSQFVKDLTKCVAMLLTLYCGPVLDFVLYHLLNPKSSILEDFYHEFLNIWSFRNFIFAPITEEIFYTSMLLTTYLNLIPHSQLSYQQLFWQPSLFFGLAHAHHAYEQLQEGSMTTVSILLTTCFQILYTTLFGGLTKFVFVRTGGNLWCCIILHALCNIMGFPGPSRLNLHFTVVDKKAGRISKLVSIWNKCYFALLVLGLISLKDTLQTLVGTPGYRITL
* hit, by the source's call; i = inactive; / = no result shown; + = active, no number. Most compounds without a hit are left out; they make up all but 2.6% or so of the library.

SMILES	TAAR1 agonist	TAAR1 antag	VLA-4 inh	Platelet DG rel	Rce1 inh
FC(F)(F)c1nc(-c2ccncc2)ncc1-c1nnnn1-c1ccccc1	4	5	-5	-3	i
NC(=O)c1nsc(C(=O)N(c2cccc(F)c2)C(C(=O)NCc2ccccc2)c2ccc(O)cc2)c1N (centres undefined)	18	52*	-9	5	i
O=C(c1ccc(Cn2c(=S)[nH]c3ccccc3c2=O)cc1)N1CCN(c2ccccn2)CC1	9	57*	-12	2	i
O=C(N/N=C/c1ccc(O)cc1)Nc1cccc2nsnc12	38*	67*	18	5	i
CC(C)(C)S(=O)N1Cc2cc(C(=O)N[C@@H]3CCN(Cc4ccccc4)C3)nc(-c3cccc(-c4cc5ccccc5o4)c3)c2[C@@H]1CCO (some centres undefined)	13	59*	/	/	/
CSCCC(NC(=O)COc1ccccc1)C(=O)OCc1ccc([N+](=O)[O-])cc1 (centres undefined)	0	2	1	6	i
Cc1ccccc1S(=O)(=O)Cc1ccc(C(=O)N2CC(C)CC(C)C2)o1 (centres undefined)	42*	-15	-35	-5	i
C/C(Cl)=C\Cn1c(O)c(N=NC(N)=S)c2cc(Br)ccc21	-2	-3	5	-7	+
CN(C)S(=O)(=O)c1ccc(-c2csc(N/N=C/c3ccc(O)cc3)n2)cc1	27	77*	-6	2	i
CC1Sc2ccc(S(=O)(=O)N3CCC(C(=O)NCC(C)c4ccccc4)CC3)cc2NC1=O (centres undefined)	42*	46	-5	18	i
CCCCN(C)c1c(C)nc2ccc(C(=O)Nc3cc(-c4ccccc4)ccc3OC)cn12	-1	-22	/	/	/
O=C(c1ccc(F)cc1Cl)N1CCN(CCc2ccccc2)CC1	13	-9	22	6	i
COc1ccc(S(=O)(=O)N2CCOCC2)cc1N=Nc1sc(N)nc1-c1ccccc1	12	54*	-11	17	i
O=C(CCCCC(=O)OCC1COCO1)OCC1COCO1 (centres undefined)	0	9	/	/	/
COc1ccc(-c2cnc3c(c2)C(=O)N([C@H](C)CO)C[C@@H](C)[C@@H](CN(C)C(=O)NC2CCCC2)O3)cc1	0	-4	/	/	/
COc1ccccc1-c1cc(C(=O)O)c2c(=O)n(C)c(=O)n(Cc3ccccc3)c2n1	1	-19	5	-1	+
OC[C@@H]1CN(Cc2ccc3c(c2)OCO3)C[C@H](n2cnc3c(N4CCN(c5ccccc5)CC4)ncnc32)O1	12	55*	/	/	/
COc1ccc(C)cc1NC(=O)CN1C(=O)COc2ccc(S(=O)(=O)N3CCCCCC3)cc21	-2	-12	-9	4	i
OC(c1ccccc1)(c1ccccc1)C1CCN(CCCOc2ccc(F)cc2)CC1	39*	26	/	/	/
C=CC[C@H](CC(=O)N[C@H](CO)Cc1ccccc1)C(=O)N[C@@H](COC(=O)[C@H](CC=C)CC(=O)OC(C)(C)C)Cc1c[nH]c2ccccc12	11	60*	6	/	/
COCCC(=O)N1CCOCC1c1cc(C(=O)Nc2ccccc2)no1 (centres undefined)	9	-29	/	/	/
CC1=C(C(=O)N(C)C)CC(CC(=O)NCCc2ccccn2)C(=O)N1Cc1ccc(C(C)(C)C)cc1 (centres undefined)	11	2	/	/	/
Cc1ccc(C(=O)N2CCN(c3ccccc3F)CC2)cc1NC1=NC2CS(=O)(=O)CC2S1 (centres undefined)	2	-2	13	-2	i
COc1cc(-c2cc(C(=O)Nc3ccc(S(N)(=O)=O)cc3)c3ccccc3n2)cc(OC)c1OC	-1	26	-11	1	i
O=C(c1cc2c(s1)-c1ccccc1S(=O)(=O)C2)N1CCN(Cc2ccccc2)CC1	13	51*	28	-18	i
SMILES	TAAR1 agonist	TAAR1 antag	VLA-4 inh	Platelet DG rel	Rce1 inh
COc1c([N+](=O)[O-])cc(C(=O)NNC(=O)c2ccc(C)cc2)cc1[N+](=O)[O-]	-1	-1	11	0	i
O=C(CCC1CCCCC1)Nc1cccnc1	11	-9	13	-2	/
O=C(N/N=C/c1cn(-c2ccccc2)nc1-c1cccs1)c1ccncc1	12	50*	0	-3	i
CCn1c(O)c(/C=C2\C=Nc3ccccc32)sc1=Nc1ccc(C)cc1	9	-1	4	6	i
CCOC(=O)c1ccc(NC(=O)c2nc[nH]c2C(=O)NCCCCCNC(=O)OC(C)(C)C)cc1	14	56*	-20	5	i
COc1cc2c(cc1OC)C(C)N(C(=O)c1cc3c(C)cc(C)cc3[nH]1)CC2 (centres undefined)	-1	-24	-3	6	i
COc1ccc(/C=C/c2nc3ccccc3n2C)cc1	0	-23	-6	113*	+
Cc1ccc(-c2csc3ncn(CC(=O)OC(C)C)c(=O)c23)cc1	2	7	0	-2	i
CN1C(=O)NC(c2ccc(Cl)cc2)C2=C1CC(C)(C)CC2=O (centres undefined)	9	6	2	-5	i
CCO[C@H]1OC(C(=O)NCc2ccccc2)=C[C@@H](c2cn(C(C)=O)c3ccccc23)[C@@H]1CCCO	45*	18	25	2	i
O=C1CCCN1CCCNc1nc(NCc2cccs2)nc2ccsc12	92*	99*	/	/	/
O=C(NCc1ccccn1)c1cc(-c2ccc(-c3ccccc3)cc2)nc2ccccc12	7	51*	10	1	i
O=C(NCc1ccccc1)c1cccc2c(-c3cccnc3)coc12	9	25	/	/	/
S=C1Cc2ccccc2N1	43*	3	/	-2	i
COc1cccc(C(=O)Nc2cccc(OC(C)=O)c2)c1	3	3	5	9	i
CCOc1ccc(OCCNC(=O)c2cc(C3CC3)nc3c2cnn3C(C)C)cc1	2	60*	/	/	/
COC(=O)C1C2CC(C(Br)C2Br)C1C(=O)O (centres undefined)	0	4	/	/	/
CC(C)(C)OC(=O)N1CCC(c2cc(=O)n3[nH]cc(C(=O)Nc4ccc(F)c(Cl)c4)c3n2)CC1	9	-43	1	0	+
Cc1sc2ncnc(N3CCC(C(=O)NNC(=O)c4ccccc4Cl)CC3)c2c1C	9	9	-3	12	i
O=C(Nc1cccc(S(=O)(=O)NC2=NCCCCC2)c1)c1cc(-c2ccc(Cl)cc2)nc2ccccc12	4	33	15	9	i
OC(c1ccc(F)cc1)c1nc(-c2cc3ccccc3o2)cs1 (centres undefined)	45*	75*	/	/	/
COc1ccc(NC(=O)c2ccccn2)cc1	/	/	8	58*	i
COc1cc(CN2C[C@@H](CO)O[C@@H](n3cnc4c(Nc5ccccc5)ncnc43)C2)cc(OC)c1OC	15	60*	/	/	/
O=C(NCCc1ccc(Cl)cc1)C1CCN(C(=O)c2ccc(F)cc2)CC1	2	-17	7	12	/
CCc1nnc(N/N=C/c2ccccc2F)n1N	9	14	-11	4	i
Cc1ccc(OCC(=O)NC(=S)Nc2ccccn2)c(Br)c1	1	5	-3	-12	i
COc1ccccc1C(=O)Nc1nc2ccc(S(C)(=O)=O)cc2s1	14	9	-12	-5	i

Screening data as filed in PubChem.
